The results in this text go back to ChEMBL document CHEMBL1671756, “In vitro and in vivo antifungal susceptibilities of the Mucoralean fungus Cunninghamella” (2010).

The subject of assay [1] is Cunninghamella bertholletiae. In words: Antifungal activity against Cunninghamella bertholletiae UTSCH 05-2275 infected in diabetic OF1 mouse assessed as decreased fungal load in kidney at 0.8 mg/kg, iv qd administered 1 day post infection measured after 4 to 5 days relative to untreated control. It counts as functional, organism-based. On the set-up: dose 0.8 mg/kg. The procedure, abridged:
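Diabetic OF1 mice (streptozocin 210 mg/kg i.p.; glucose >250 mg/dl) were infected i.v. with 1 × 10⁵ CFU, with ceftazidime cover. Ten per group were treated from day 1 and killed day 5, or day 4 if moribund. Half-organ homogenates (brain, lung, kidney) in 1 ml saline were serially diluted 10-fold on PDA, incubated 24 h at 35°C, and reported as log₁₀ CFU/g tissue.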

Assay [2] deals with Cunninghamella bertholletiae. In words: Antifungal activity against Cunninghamella bertholletiae UTHSC 04-2581 infected in neutropenic OF1 mouse assessed as increase in mouse survival rate at 0.8 mg/kg, iv qd administered 1 day after infection for 7 days relative to untreated control. It counts as functional, organism-based. On the set-up: dose 0.8 mg/kg. The procedure, abridged:
(§1)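 Male OF1 mice (~30 g) were made neutropenic with cyclophosphamide 200 mg/kg i.p. plus 5-fluorouracil 150 mg/kg i.v. 1 day before challenge. Challenge was 1 × 10⁴ CFU sporangiospores in 0.2 ml saline via the lateral tail vein. Mice got ceftazidime 5 mg/day s.c. on days 1–7. Dosing started 24 h post-challenge for 7 days. There were 10 mice/group, observed daily for 20 days. Kaplan-Meier analysis with log-rank test.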

The subject of assay [3] is Cunninghamella bertholletiae. In words: Antifungal activity against Cunninghamella bertholletiae UTHSC 05-2275 infected in diabetic OF1 mouse assessed as increase in mouse survival rate at 0.8 mg/kg, iv qd administered 1 day after infection for 7 days relative to untreated control. The assay is classed as functional, organism-based. On the set-up: dose 0.8 mg/kg. The procedure, abridged: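 Male OF1 mice were made diabetic with streptozocin 210 mg/kg i.p. Diabetes was confirmed by blood glucose >250 mg/dl at day 10. Challenge was 1 × 10⁵ CFU in 0.2 ml saline i.v. (tail vein), with ceftazidime 5 mg/day s.c. on days 1–7. Treatment began 1 day after challenge for 7 days. There were 10 mice/group, checked daily for 20 days. Kaplan-Meier analysis with log-rank comparison.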

For assay [4], the system named is Cunninghamella bertholletiae. In words: Antifungal activity against Cunninghamella bertholletiae UTHSC 06-1945 infected in neutropenic OF1 mouse assessed as increase in mouse survival rate at 0.8 mg/kg, iv qd administered 1 day after infection. It counts as functional, organism-based. On the set-up: dose 0.8 mg/kg. The essentials: as §1
The subject of assay [5] is Cunninghamella bertholletiae. Kind of assay: Antifungal activity against Cunninghamella bertholletiae UTHSC 05-2275 infected in neutropenic OF1 mouse assessed as decreased fungal load in kidney at 40 mg/kg, po qd administered 1 day post infection measured after 4 to 5 days relative to untreated control. It counts as functional, organism-based. More on the design: dose 40 mg/kg. The procedure, abridged: (§2)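 Neutropenic male OF1 mice (cyclophosphamide 200 mg/kg i.p. plus 5-fluorouracil 150 mg/kg i.v., day −1) were given 1 × 10⁴ CFU sporangiospores i.v. in 0.2 ml saline. Treatment from 24 h: 0.8 mg/kg i.v. or oral doses once daily; 10 mice per group. Killed at day 5 (day 4 if moribund). About half of brain, lungs and kidneys homogenized in saline; 10-fold dilutions plated on PDA for 24 h at 35°C; log₁₀ CFU/g tissue.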

In assay [6] the test system is Cunninghamella bertholletiae. In words: Antifungal activity against Cunninghamella bertholletiae UTHSC 05-2275 infected in diabetic OF1 mouse assessed as increase in mouse survival rate at 40 mg/kg, po qd administered 1 day after infection for 7 days relative to untreated control. It counts as functional, organism-based. On the set-up: dose 40 mg/kg. The essentials:
(§3)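 Male OF1 mice made diabetic with streptozocin 210 mg/kg i.p.; blood glucose above 250 mg/dl at day 10 required. Infected i.v. via the tail vein with 1 × 10⁵ CFU sporangiospores in 0.2 ml saline. Ceftazidime 5 mg/day s.c. on days 1–7. Oral once-daily treatment from day 1 for 7 days; 10 mice per group; followed for 20 days; Kaplan-Meier mean survival time, log-rank test.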

Assay [7] relates to Cunninghamella bertholletiae. In words: Antifungal activity against Cunninghamella bertholletiae FMR-9598 infected in neutropenic OF1 mouse assessed as decreased fungal load in brain at 0.8 mg/kg, iv qd administered 1 day post infection measured after 4 to 5 days relative to untreated control. The assay is classed as functional, organism-based. More on the design: dose 0.8 mg/kg. The procedure, abridged:
as §2

For assay [8], the system named is Cunninghamella bertholletiae. In words: Antifungal activity against Cunninghamella bertholletiae UTHSC 06-1945 infected in neutropenic OF1 mouse assessed as increase in mouse survival rate at 60 mg/kg, po qd administered 1 day after infection. The assay is classed as functional, organism-based. On the set-up: dose 60 mg/kg. The essentials:
(§4)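 Male OF1 mice, about 30 g, made neutropenic with cyclophosphamide 200 mg/kg i.p. plus 5-fluorouracil 150 mg/kg i.v. 1 day before challenge. Infected i.v. via the lateral tail vein with 1 × 10⁴ CFU of hemacytometer-counted sporangiospores in 0.2 ml saline. Ceftazidime 5 mg/day s.c. on days 1–7. Oral treatment started 24 h after challenge; 10 mice per group; checked daily for 20 days; Kaplan-Meier mean survival time, log-rank test.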

Assay [9] relates to Cunninghamella bertholletiae. In words: Antifungal activity against Cunninghamella bertholletiae UTHSC 05-2275 infected in diabetic OF1 mouse assessed as increase in mouse survival rate at 20 mg/kg, po qd administered 1 day after infection for 7 days relative to untreated control. It counts as functional, organism-based. More on the design: dose 20 mg/kg. The essentials:
as §3

Assay [10] has as its system Cunninghamella bertholletiae. In words: Antifungal activity against Cunninghamella bertholletiae UTHSC 05-2275 infected in neutropenic OF1 mouse assessed as decreased fungal load in brain at 40 mg/kg, po qd administered 1 day post infection measured after 4 to 5 days relative to untreated control. The assay is classed as functional, organism-based. More on the design: dose 40 mg/kg. The procedure, abridged: as §2

For assay [11], the system named is Cunninghamella bertholletiae. Kind of assay: Antifungal activity against Cunninghamella bertholletiae UTSCH 05-2275 infected in diabetic OF1 mouse assessed as decreased fungal load in lung at 40 mg/kg, po qd administered 1 day post infection measured after 4 to 5 days relative to untreated control. The assay is classed as functional, organism-based. More on the design: dose 40 mg/kg. The procedure, abridged: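 Male OF1 mice (mean 30 g) made diabetic with a single i.p. dose of streptozocin 210 mg/kg; blood glucose >250 mg/dl at day 10 qualified. Ceftazidime 5 mg/day s.c. given on days 1–7. Challenge by lateral tail vein with 1 × 10⁵ CFU sporangiospores in 0.2 ml saline. Oral dosing once daily for 7 days, starting 1 day after challenge. Untreated controls. Ten mice per group.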

Assay [12] has as its system Cunninghamella bertholletiae. In words: Antifungal activity against Cunninghamella bertholletiae UTHSC 05-2275 infected in neutropenic OF1 mouse assessed as increase in mouse survival rate at 25 mg/kg, po bid administered 1 day after infection for 7 days relative to untreated control.
Assay [13] relates to Cunninghamella bertholletiae. Kind of assay: Antifungal activity against Cunninghamella bertholletiae UTHSC 06-1945 infected in neutropenic OF1 mouse assessed as decreased fungal load in brain at 60 mg/kg, po qd administered 1 day post infection measured after 4 to 5 days relative to untreated control. It counts as functional, organism-based. More on the design: dose 60 mg/kg. The procedure, abridged:
as §2

The test system of assay [14] is Cunninghamella bertholletiae. In words: Antifungal activity against Cunninghamella bertholletiae UTHSC 03-2241 infected in neutropenic OF1 mouse assessed as increase in mouse survival rate at 60 mg/kg, po qd administered 1 day after infection. More on the design: dose 60 mg/kg. It counts as functional, organism-based. The essentials: as §4
The subject of assay [15] is Cunninghamella bertholletiae. Kind of assay: Antifungal activity against Cunninghamella bertholletiae UTHSC 05-2275 infected in diabetic OF1 mouse assessed as increase in mouse survival rate at 60 mg/kg, po qd administered 1 day after infection for 7 days relative to untreated control. The assay is classed as functional, organism-based. On the set-up: dose 60 mg/kg. The procedure, abridged: as §3

In assay [16] the test system is Cunninghamella bertholletiae. Kind of assay: Antifungal activity against Cunninghamella bertholletiae FMR-9598 infected in neutropenic OF1 mouse assessed as decreased fungal load in brain at 60 mg/kg, po qd administered 1 day post infection measured after 4 to 5 days relative to untreated control. The assay is classed as functional, organism-based. On the set-up: dose 60 mg/kg. The essentials:
as §2

Active and inactive are the calls of the source. The rule behind the calls is not given here.

As to `C[C@@H]1[C@H](O)[C@@H](C)/C=C/C=C/C=C/C=C/C=C/C=C/C=C/[C@H](O[C@@H]2O[C@H](C)[C@@H](O)[C@H](N)[C@@H]2O)C[C@@H]2O[C@](O)(C[C@@H](O)C[C@@H](O)[C@H](O)CC[C@@H](O)C[C@@H](O)CC(=O)O[C@H]1C)C[C@H](O)[C@H]2C(=O)O` [AMPHOTERICIN B], the result in [1], in [2] and in assay [3] was Active. For the same molecule, the result in assay [4] was inactive.

Regarding `CC[C@@H]([C@H](C)O)n1ncn(-c2ccc(N3CCN(c4ccc(OC[C@@H]5CO[C@@](Cn6cncn6)(c6ccc(F)cc6F)C5)cc4)CC3)cc2)c1=O` [POSACONAZOLE], the result in assay [5], in [6], in [7], in assay [8], in assay [10] and in [13] was Active. In addition, the outcome in [14], in assay [15] and in [16] was Active. In addition, the result in assay [9], in assay [11] and in [12] was inactive.
